Screening data deposited in PubChem by several laboratories.
An excerpt weighted towards active compounds, which were near 2.9% of everything screened.
MEKK2 WT-MEK5: raises or lowers MEK5 binding to wildtype human MEKK2 PB1 domain | Q9Y2U5 | bead flow cytometry, Alexa488-MEK5 binding to MEKK2 WT; actives lie on both sides | binding response (% of control), % at 10 µM | 290,000 compounds, 1.1% hits; in the data active = binding response below about 67% or above about 130%; inconclusive = no clear call, values can overlap the other calls; inactive = in between
UBC13 polyUb: blocks human UBC13 polyubiquitin chain formation. P61088. TR-FRET. inhibition, % at 20 µM. 330,000 compounds, 0.47% hits; in the data active = inhibition above about 45%, passing the limit was not always enough; inconclusive = no clear call, values can overlap the other calls
Target sequence (P61088 whole entry, looked up): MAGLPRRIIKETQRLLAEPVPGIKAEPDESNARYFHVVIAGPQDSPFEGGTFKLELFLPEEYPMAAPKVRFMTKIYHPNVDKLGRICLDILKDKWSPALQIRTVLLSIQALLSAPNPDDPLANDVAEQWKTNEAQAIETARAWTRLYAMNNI
Apaf1 inhib: human Apaf-1 inhibition | O14727 | reconstituted apoptosome caspase-3 activity, DEVD-Rh110 fluorescence | inhibition, % at 20 µM | 330,000 compounds, 0.71% hits; active = inhibition of at least 40% at 20 µM
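Material: biochemical Apaf-1 apoptosome reconstitution. Medium: Hepes buffer, pH 7.5. Also added: cytochrome c activation, bis-DEVD rhodamine 110 substrate. Timing: 30 min compound preincubation, 50 min activation, room temperature. Measured by: rhodamine 110 fluorescence at Ex 480/Em 540 nm.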
MEKK3 PB1 HTS: raises or lowers MEK5 binding to the human MEKK3 PB1 domain; Q99759; bead-based flow cytometry, Alexa488-MEK5 binding to MEKK3; actives lie on both sides; 0 = blocked by unlabeled MEK5, 100 = vehicle; binding response (% of control), % at 10 µM; 290,000 compounds, 1.4% hits; AID 1529;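 active = binding response more than 3 SD above or below the average of its plate-row segment, actives on both sides; inconclusive = wells at one plate position flagged as instrument error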;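 note: Alexa488 bead fluorescence after subtracting the streptavidin-only scavenger bead signal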
Target sequence (Q99759 whole entry, looked up, the tested form may be a part): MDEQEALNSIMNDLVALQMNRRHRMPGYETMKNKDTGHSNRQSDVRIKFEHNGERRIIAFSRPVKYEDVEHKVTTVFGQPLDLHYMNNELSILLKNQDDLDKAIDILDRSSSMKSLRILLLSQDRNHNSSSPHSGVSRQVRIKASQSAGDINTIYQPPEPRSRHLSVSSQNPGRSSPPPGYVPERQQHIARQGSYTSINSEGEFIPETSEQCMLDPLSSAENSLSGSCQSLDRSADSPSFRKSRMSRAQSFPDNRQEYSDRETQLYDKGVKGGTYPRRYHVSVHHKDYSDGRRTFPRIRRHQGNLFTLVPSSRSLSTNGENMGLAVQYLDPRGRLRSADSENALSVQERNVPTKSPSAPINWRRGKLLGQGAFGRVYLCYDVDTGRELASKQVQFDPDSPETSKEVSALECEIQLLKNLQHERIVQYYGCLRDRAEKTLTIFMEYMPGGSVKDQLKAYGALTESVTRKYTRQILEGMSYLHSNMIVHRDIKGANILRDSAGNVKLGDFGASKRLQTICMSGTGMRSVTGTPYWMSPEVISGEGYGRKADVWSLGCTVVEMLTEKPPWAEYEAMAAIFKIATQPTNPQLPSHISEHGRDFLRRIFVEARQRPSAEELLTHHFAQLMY
MEKK2 mut-MEK5: signal of MEK5 binding to mutant human MEKK2 PB1 domain | 290,000 compounds, 0.35% hits | percent response, % at 10 µM | bead flow cytometry, Alexa488-MEK5 binding to MEKK2 mutant; in the data active = percent response above about 24%, passing the limit was not always enough
MEKK2wt confirm: raises or lowers MEK5 binding to wildtype human MEKK2, retest | shares compounds with MEKK3 PB1 HTS | bead flow cytometry, Alexa488-MEK5 binding to MEKK2 WT; actives lie on both sides | binding response (% of control), % at 10 µM | 5,900 compounds, 2.4% hits; in the data active = binding response below about 16% or above about 210%; inactive = in between
MEKK2mut confirm: signal of MEK5 binding to mutant human MEKK2, retest; shares compounds with MEKK3 PB1 HTS; bead flow cytometry, Alexa488-MEK5 binding to MEKK2 mutant; percent response, % at 10 µM; 5,900 compounds, 2% hits; in the data active = percent response mostly above about 71%, no sharp cut-off; inactive = mostly below about 38%;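 note: higher means compound restores mutant binding toward wildtype level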
MEKK3 confirm: confirmation of inhibitors of MEK5 binding to human MEKK3; shares compounds with MEKK3 PB1 HTS; bead flow cytometry, Alexa488-MEK5 binding to MEKK3; stronger effect = lower value; binding response (% of control), % at 10 µM; 5,900 compounds, 1.8% hits; AID 1894;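 active = binding response below 72% of control, or above a set upper limit, though filed actives all read lower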
Large screens that a line does not name were inactive (follow-up assays come after a bar, where shown); ! = not confirmed by another sample; [ ] = remark or other dose.

N#CCCSCc1ccc(C(=O)O)o1	none
Cc1cc(SCC(=O)NCC2CCCO2)nc2ccccc12 (centres undefined)	UBC13 polyUb inconclusive
C/C(Cn1nnc2ccccc21)=N\NC(=O)c1cccc(Br)c1	none
CCOC(=O)c1oc2ccc(Br)cc2c1COC(=O)C1=COCCO1	none (no result: MEKK2 WT-MEK5, MEKK3 PB1 HTS, MEKK2 mut-MEK5)
Cc1ccc(-c2cnc(-c3ccccc3C(=O)O)o2)cc1	none
COCCNC(=O)C(c1ccccc1)N(C(=O)Cn1nnc2ccccc21)c1cccnc1 (centres undefined)	none
CN(/N=C/C=C/c1ccccc1)C1=NS(=O)(=O)c2ccccc21	MEKK3 PB1 HTS 134 (no result: UBC13 polyUb, Apaf1 inhib) | MEKK2wt confirm inactive | MEKK2mut confirm inactive | MEKK3 confirm inactive
O=C(CN1CCN(Cc2ccc3c(c2)OCO3)CC1)N1CCc2[nH]c3ccc(F)cc3c2C1	MEKK2 mut-MEK5 32 | MEKK2wt confirm inactive | MEKK2mut confirm inactive | MEKK3 confirm inactive
CCN1CCN(c2cc(C)c3cc(NC(=O)Cc4ccc(OC)c(OC)c4)ccc3n2)CC1	MEKK2 mut-MEK5 26.0 | MEKK2wt confirm inactive | MEKK2mut confirm inactive | MEKK3 confirm inactive
O=C(Nc1ccc(S(=O)(=O)Nc2nccs2)cc1)c1cnc(Cl)c(Cl)c1	MEKK3 PB1 HTS 46[inhibitor] | MEKK2wt confirm inactive | MEKK2mut confirm inactive | MEKK3 confirm inactive
CCCCn1c(N)c(N(CCC(C)C)C(=O)c2ccc(C)c(S(=O)(=O)N3CCOCC3)c2)c(=O)[nH]c1=O	none (no result: MEKK2 WT-MEK5, MEKK3 PB1 HTS, MEKK2 mut-MEK5)
O=C(/C=C/c1ccc(F)cc1)NCCCN1CCN(CCCNC(=O)/C=C/c2ccc(F)cc2)CC1	MEKK2 WT-MEK5 146 | MEKK2wt confirm inactive | MEKK2mut confirm inactive | MEKK3 confirm inactive
COc1ccc(/C=C2\Sc3ccc(C(=O)NC4CC4)cc3N(C)C2=O)cc1OC	none
CC1=CC2=NC(=O)CC(C)(C(=O)N(CC(=O)NC(C)(C)C)C3CCCC3)N2C=C1 (centres undefined)	none
CCN(C[C@H]1N[C@@](CC)(C(=O)OC)[C@H]2C(=O)N(Cc3ccccc3)C(=O)[C@@H]12)C(=O)NC(C)C	none (no result: MEKK2 WT-MEK5, MEKK3 PB1 HTS, MEKK2 mut-MEK5)
COc1ccc(CNC(=O)C(c2ccco2)N(C(=O)c2ccccn2)c2ccccc2)cc1 (centres undefined)	MEKK2 WT-MEK5 55[inhibitor], MEKK3 PB1 HTS 59[inhibitor] | MEKK2wt confirm inactive | MEKK2mut confirm inactive | MEKK3 confirm inactive
O=C(NCC1CCCO1)C(c1cccs1)N(Cc1cccs1)C(=O)Cn1nnc(-c2cccs2)n1 (centres undefined)	MEKK2 WT-MEK5 -2.0, MEKK3 PB1 HTS 66[inhibitor] | MEKK2wt confirm inactive | MEKK2mut confirm inactive | MEKK3 confirm inactive
O=C1OCCN1c1c(-c2ccccc2)c(-c2cccs2)nc2c(-c3ccccc3)cccc12	none
O=C(O)c1cc(O)ccc1NC(=O)c1cccc2ccccc12	MEKK3 PB1 HTS 132 | MEKK2wt confirm inactive | MEKK2mut confirm inactive | MEKK3 confirm inactive
Cn1cc(S(=O)(=O)N2CCN(c3cccc(Cl)c3)CC2)c(=O)n(C)c1=O	MEKK3 PB1 HTS 129 | MEKK2wt confirm inactive | MEKK2mut confirm inactive | MEKK3 confirm inactive
COc1ccccc1CNC(=O)CSc1nnc2c(Cl)cc(C(F)(F)F)cn12	MEKK3 PB1 HTS 137 | MEKK2wt confirm inactive | MEKK2mut confirm inactive | MEKK3 confirm inactive
O=C1NC[C@H](c2ccccc2)N(CCc2cccc(F)c2)C1=O	MEKK3 PB1 HTS 79[inhibitor] | MEKK2wt confirm inactive | MEKK2mut confirm inactive | MEKK3 confirm inactive
O=[N+]([O-])c1cc(Cc2ccccc2)cc(C=Nc2ccc(N3CCOCC3)cc2)c1O	MEKK3 PB1 HTS 146 (no result: UBC13 polyUb, Apaf1 inhib) | MEKK2wt confirm inactive | MEKK2mut confirm inactive | MEKK3 confirm inactive
COc1ccc(SCCC(=O)NCc2ccncc2)cc1	none
C=CC[C@H](CC(=O)N(CCO)Cc1ccccc1)C(=O)N[C@H](COC(=O)[C@@H](CC=C)CC(=O)OC(C)(C)C)c1ccccc1	none (no result: MEKK2 WT-MEK5, MEKK3 PB1 HTS, MEKK2 mut-MEK5)
Cc1ccc(N(CC2=NCCN2)c2cccc(O)c2)cc1	MEKK3 PB1 HTS 35![inhibitor] | MEKK2wt confirm inactive | MEKK2mut confirm inactive | MEKK3 confirm inactive
Cc1ccc(CNC(=O)CN(C(=O)C2(C)CC(=O)N=C3C=CC=CN32)c2cccc(C)c2C)cc1 (centres undefined)	none
CCCCOP(=O)(OCCCC)C(Nc1ccccc1)c1ccc2c(c1)OCO2 (centres undefined)	MEKK3 PB1 HTS 144.0 (no result: UBC13 polyUb, Apaf1 inhib) | MEKK2wt confirm inactive | MEKK2mut confirm inactive | MEKK3 confirm inactive
Cc1cccc(NC(=O)CSc2nc(=O)n(CCCN3CCOCC3)c3c2CCCC3)c1	none (no result: MEKK2 WT-MEK5, MEKK3 PB1 HTS, MEKK2 mut-MEK5)
Cc1[nH]c2ccccc2c1CCN(Cc1cccnc1)C(=S)NC(C)(C)C	none
Cc1ccc(/C=C/C(=O)NCCCN2CCN(CCCNC(=O)/C=C/c3ccc(C)o3)CC2)o1	none
Cc1ccc(OCC(=O)c2cc(C)n(Cc3cccs3)c2C)c([N+](=O)[O-])n1	none
Cc1ccc(S(=O)(=O)N(CCCO)CC(O)CON=C2c3ccccc3-c3ccccc32)cc1 (centres undefined)	MEKK3 PB1 HTS 136 | MEKK2wt confirm inactive | MEKK2mut confirm inactive | MEKK3 confirm inactive
COc1ccc(OC)c(NC(=O)c2nc3ccccc3s2)c1	MEKK2 WT-MEK5 3.0[inhibitor], MEKK3 PB1 HTS 3.0[inhibitor] | MEKK2wt confirm inactive | MEKK2mut confirm inactive | MEKK3 confirm inactive
COc1ccc(OC)c(C(C)NC(=O)Nc2cccc(C(C)=O)c2)c1 (centres undefined)	none
COc1ccccc1NCC(=O)N/N=C/C=C/c1ccccc1	MEKK3 PB1 HTS 70.0[inhibitor] | MEKK2wt confirm inactive | MEKK2mut confirm inactive | MEKK3 confirm inactive
Cn1c(Cn2c(C(F)(F)F)nc3ccccc32)nc2ccccc21	MEKK2 mut-MEK5 24 | MEKK2wt confirm inactive | MEKK2mut confirm inactive | MEKK3 confirm inactive
CCOC(=O)c1c(NC(=O)C2CCCN(S(=O)(=O)c3ccc(C)cc3)C2)sc2c1CCCC2 (centres undefined)	MEKK3 PB1 HTS 141.0 | MEKK2wt confirm inactive | MEKK2mut confirm inactive | MEKK3 confirm inactive
O=C(Nc1nnc(-c2ccco2)o1)c1cccc(N2C(=O)CCC2=O)c1	MEKK3 PB1 HTS 129.0 | MEKK2wt confirm inactive | MEKK2mut confirm inactive | MEKK3 confirm inactive
Cc1ccc(S(=O)(=O)N(CC(=O)N2CCc3ccccc3C2)c2ccc(Cl)c(Cl)c2)cc1	MEKK3 PB1 HTS 146 | MEKK2wt confirm inactive | MEKK2mut confirm inactive | MEKK3 confirm inactive
Cc1cc(S(=O)(=O)NCC(c2ccc3c(c2)OCO3)N2CCOCC2)ccc1F (centres undefined)	none (no result: MEKK2 WT-MEK5, MEKK3 PB1 HTS, MEKK2 mut-MEK5)
O=[N+]([O-])c1cc(Cl)ccc1N1CCN(c2cccc(C(F)(F)F)c2)CC1	MEKK2 WT-MEK5 138 | MEKK2wt confirm inactive | MEKK2mut confirm inactive | MEKK3 confirm inactive
CCC1(c2ccc(F)cc2)NC(=O)N(CC(=O)NCC(=O)Nc2cccc(C)c2C)C1=O (centres undefined)	none (no result: MEKK2 WT-MEK5, MEKK3 PB1 HTS, MEKK2 mut-MEK5)
N#Cc1c(SCC(=O)Nc2nccs2)nc2c(c1-c1ccco1)CCCC2	none
CCc1nc(N)c(C#N)c(-c2ccc(O)c(OC)c2)c1C	none
Cc1ccc(NC(=O)Cn2nc(-c3ccccc3)nc2-c2ccccc2)c(C)c1	MEKK3 PB1 HTS 150 | MEKK2wt confirm inactive | MEKK2mut confirm inactive | MEKK3 confirm inactive
